System: MS2 coat protein
Test: apparent Kd, MS2 coat protein; higher = weaker binding; RNA-MaP array; theophylline 2 mM where present
Method in brief: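 Green signal was scaled to red-channel RNA signal and control-cluster median Fmax, and the apparent Kd was taken as the median of filtered per-cluster binding-curve fits. The binding series used SNAP-549-labelled MS2 coat protein from 0.7 or 1.5 nM, doubling to 3 µM, on designs transcribed by stalled E. coli RNA polymerase on Illumina sequencing-chip clusters. Each series ran without and then with constant ligand in 100 mM Tris-HCl pH 7.5, 80 mM KCl, 4 mM MgCl2, BSA, DTT, yeast tRNA and Tween-20.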

[1] = designed as: OFF switch for theophylline, no ligand
[2] = ligand present: theophylline, designed as: OFF switch for theophylline
[3] = designed as: ON switch for theophylline, no ligand
[4] = ligand present: theophylline, designed as: ON switch for theophylline

| Sequence | apparent Kd [1] | apparent Kd [2] | apparent Kd [3] | apparent Kd [4] |
| --- | --- | --- | --- | --- |
| UGACAUUGCUCAGAUACCAGACAUGAGGAUCACCCAUGUACCAAGAGUACAAAUUAAAAUGUCCCUUGGCAGCUGAGCAAUGUCU | 19.6 nM | 483 nM | – | – |
| UUUUUUAACAUGGCGUAUCGGAAAACCGAUACCAGUACAGAAAUGUACCCUUGGCAGCGGCGUUUUACAUGAGGAUCACCCAUGU | 29.4 nM | 193 nM | – | – |
| UUCUACAUGAGGAUCACCCAUGUGGGUGAUACCAGCACUUUUUGGUGCCCUUGGCAGCACAUGAGAAUACCGUACGAUCGGUGAU | – | – | 376 nM | 615 nM |
| AUAAGGUAUCUGCUAUCCUCAUGAGCAGAUACCAGCUAGGAAACUAGCCCUUGGCAGCUGCAACAUGAGGAUCACCCAUGUAAUA | 409 nM | 92.3 nM | – | – |
| GAUGAACUAUUUGAUACCAGACUACAUGAGGAUCACCCAUGUGUGUUUAUACUUCAGUCAGUCCCUUGGCAGCAAAUAGUUUAUC | 147 nM | 306 nM | – | – |
| AAUAUAAGUGUAAUUAUAUUUAUAUCUGAUACCAGACUCUCAUGUGUCCCUUGGCAGCAGUUACAUGAGGAUCACCCAUGUAUUA | – | – | 76 nM | 21.6 nM |
| UGGUACAUGAGGAUCACCCAUGUUCCAGAUACCAGACUCCCGGUGGUCCCUUGGCAGCUGGUGGUACAUGAGGAUCACCCAUGUG | 30.4 nM | 49.9 nM | – | – |
| AGCGACAUGCGUGAUACCAGCUACAUGAGGAUCACCCAUGUCAGUAGGAAACUGCUGUGUAGCCCUUGGCAGCACAGUGCAUGUC | 34.9 nM | 38.6 nM | – | – |
| GAGGGUGGGUCUCUAAUCCGUUUGACGGAUACCAGCGAGAGAUAUCGCCCUUGGCAGCCGACGACAUGAGGAUCACCCAUGUAAA | 15.6 nM | 101 nM | – | – |
| AAACUGGGUGUAAAAUAAAUAAUCACUGAUACCAGACUAUAGUAUGUCCCUUGGCAGCAGAAACAUGAGGAUCACCCAUGUAAUA | 21.7 nM | 21.3 nM | – | – |
| CGUACAUGAGGAUCACCCAUGUAGAGUGAUACCAGUCUACCUAGUGACCCUUGGCAGCACAUCGAUGGCAUCGGUGAUGCCGUUU | – | – | 87.3 nM | 83.3 nM |
| CUCUGAGUGAGCAAUCACUCAGAGGCGGAUACCAGCGAGGUCCAUCGCCCUUGGCAGCCGAACAUGAGGAUCACCCAUGUCGGUA | – | – | 10.1 nM | 16.6 nM |
| UGUAACAUGAGGAUCACCCAUGUGCACGAUACCAGCUUCGAAAGAGGCCCUUGGCAGCGUAUGCGUAAGCUGUAUAAUAUAUAUC | – | – | 11.4 nM | 13.6 nM |
| AAUAACAUGAGGAUCACCCAUGUAAAAGAUACCAGAGUGAUGAUCCUCCCUUGGCAGCUUAAAACGCUAUUGAUUACAAUAGCGA | – | – | 54.9 nM | 119 nM |
| AAUCUGUCGGGUGAUACCAGCCUCGGCACGUCUCGUGCCGAACAUGAGGAUCACCCAUGUGGCCCUUGGCAGCACAUGACAAAUC | – | – | 258 nM | 88.6 nM |
| AGACAUGAGGAUCACCCAUGUAGUAUGGAUACCAGAUCCAGAUUUAUCCCUUGGCAGCUGUGGUACAGCGAUGGAUCGCUCCUAG | 23.4 nM | 27.8 nM | – | – |
| AGCGACAUGCGUGAUACCAGCUACAUGAGGAUCACCCAUGUCAGCAGGAAACUGCUGUGUAGCCCUUGGCAGCACAGUGCAUGUC | 12.7 nM | 24.7 nM | – | – |
| AUAACAUGAGGAUCACCCAUGUAAGCAGAUACCAGCUAGGAAACUAGCCCUUGGCAGCUGCAUAGUGAUCCAUAUAUCUGCUAAU | 53.6 nM | 42.8 nM | – | – |
| CAAACAUGAGGAUCACCCAUGUAAUCAGAUACCAGUGACGAAAGUCACCCUUGGCAGCUGAUUACUUUAGUUCUAAGGUGUUUGA | 92.6 nM | 56.6 nM | – | – |
| GUGUUUGUGUGAGAUACCAGUGAGGCCACAUGAGGAUCACCCAUGUCCCUCACUCCGGCCCACCCUUGGCAGCUCUUAUAGUAGU | 9.39 nM | 38.4 nM | – | – |
| AUUUUUCUAUCAGAUACCAGACAAUUUUAGACAUGAGGAUCACCCAUGUAUAGGGUGUUCGUCCCUUGGCAGCUGUUAAGUUUAA | – | – | 190 nM | 205 nM |
| AUCUCAUAGAGUGAUACCAGACUACAUGAGGAUCACCCAUGUUACAUUUAAAUAUCAUUUGUCCCUUGGCAGCACAUUAAGUACA | 24.3 nM | 15.2 nM | – | – |
| AUGUCAUUGGUGCAGCUGUUAAAUGGCGAUACCAGCGUGGAAACACGCCCUUGGCAGCGCCAAAACAUGAGGAUCACCCAUGUUA | 28 nM | 83 nM | – | – |
| AGCGCAGGUCCUGAUACCAGUGACAUGAGGAUCACCCAUGUCCGAUGGGCCUGCCUCUGACACCCUUGGCAGCAGGGCUUGUGCU | 23.7 nM | 29.8 nM | – | – |
| GGGCCUGUAAGCAGACCCACAGCGGGUGAUACCAGCAAUAAAACUUGCCCUUGGCAGCACACAGCUACAUGAGGAUCACCCAUGU | – | – | 43.2 nM | 83.2 nM |

Source: the EternaBench riboswitch data
